Experimental findings from BindingDB's records for doi:10.1021/jm049696n (Human Biomolecular Research Institute, 2005) are described below.

SMILES strings stand for the structures.

Data set [1] has as its target CYP3A4 (Homo sapiens, UniProt P08684). Description: Inhibitory concentration value against human cytochrome P-450 3A4. Summed up: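 Human liver microsomes (0.4 mg) in 0.05 M potassium phosphate, pH 7.5, with an NADPH-generating system, DETAPAC and 3 mM MgCl2. Inhibitor at 0.02–400 µM. Started with 0.2 mM testosterone and run 30 min at 37 °C with shaking. Stopped with ethyl acetate, then extracted. 6β-hydroxytestosterone measured by reverse-phase HPLC with UV detection at 254 nm. IC50 values are the mean of at least three determinations ± SD.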

In data set [2] the target is CYP2D6 (Homo sapiens, UniProt P10635). Description: Inhibitory concentration value against human cytochrome P-450 2D6. Summed up: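 Baculovirus insect-cell microsomes coexpressing each CYP with reductase and b5, in 0.2 M potassium phosphate pH 8.0. Vivid blue substrate O-dealkylation used 5 µM substrate with 10 nM enzyme for 2B6, 10 µM with 5 nM for 2C19, 10 µM with 10 nM for 2D6, and 10 µM with 5 nM for 2E1. Inhibitor 0.02–400 or 0.14–300 µM. NADPH-generating system, 40 min at room temperature, fluorescence 405/460 nm. IC50 is the mean of three ± SD.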

Data set [3] addresses CYP2E1 (Homo sapiens, UniProt P05181). Nature of the data set: Inhibitory concentration value against human cytochrome P-450 2E1. Summed up:
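Baculovirus-expressed CYP2E1 (co-expressing P450 reductase and cytochrome b5), 5 nM final, with 10 µM Vivid blue substrate in 0.2 M potassium phosphate pH 8.0. Inhibitor at eight levels from 0.02 to 400 µM, or six from 0.14 to 300 µM. Started with an NADPH-generating system, then 40 min at room temperature. O-dealkylated product read by fluorescence (ex 405/em 460 nm). IC50 is the mean of three experiments.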

Chain of CYP3A4 (P08684 whole entry): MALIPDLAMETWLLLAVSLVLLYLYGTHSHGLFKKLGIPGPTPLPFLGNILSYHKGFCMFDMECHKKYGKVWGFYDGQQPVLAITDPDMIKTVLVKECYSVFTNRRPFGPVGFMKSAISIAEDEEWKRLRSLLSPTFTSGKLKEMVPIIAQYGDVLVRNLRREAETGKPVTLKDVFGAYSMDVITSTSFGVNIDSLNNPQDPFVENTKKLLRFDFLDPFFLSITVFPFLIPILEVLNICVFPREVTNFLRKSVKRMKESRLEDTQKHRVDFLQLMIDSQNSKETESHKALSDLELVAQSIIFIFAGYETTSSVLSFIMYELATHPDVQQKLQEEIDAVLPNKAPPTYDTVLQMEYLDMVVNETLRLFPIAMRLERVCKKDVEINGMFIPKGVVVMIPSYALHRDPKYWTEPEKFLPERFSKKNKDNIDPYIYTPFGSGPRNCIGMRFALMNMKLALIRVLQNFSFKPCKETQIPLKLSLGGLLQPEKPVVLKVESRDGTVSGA
Chain of CYP2D6 (P10635 whole entry): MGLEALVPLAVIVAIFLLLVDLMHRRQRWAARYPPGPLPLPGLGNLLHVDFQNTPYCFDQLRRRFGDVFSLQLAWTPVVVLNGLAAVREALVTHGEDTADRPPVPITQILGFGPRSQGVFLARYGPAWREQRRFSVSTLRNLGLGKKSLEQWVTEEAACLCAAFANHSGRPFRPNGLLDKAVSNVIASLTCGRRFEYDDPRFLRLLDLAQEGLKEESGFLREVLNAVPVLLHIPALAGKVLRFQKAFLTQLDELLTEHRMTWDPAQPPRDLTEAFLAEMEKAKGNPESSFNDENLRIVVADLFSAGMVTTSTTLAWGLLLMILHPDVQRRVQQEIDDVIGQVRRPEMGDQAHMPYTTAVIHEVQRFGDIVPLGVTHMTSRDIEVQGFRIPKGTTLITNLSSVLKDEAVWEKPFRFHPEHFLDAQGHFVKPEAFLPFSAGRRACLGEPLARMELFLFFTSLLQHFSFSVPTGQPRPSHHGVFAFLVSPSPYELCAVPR
Chain of CYP2E1 (P05181 whole entry): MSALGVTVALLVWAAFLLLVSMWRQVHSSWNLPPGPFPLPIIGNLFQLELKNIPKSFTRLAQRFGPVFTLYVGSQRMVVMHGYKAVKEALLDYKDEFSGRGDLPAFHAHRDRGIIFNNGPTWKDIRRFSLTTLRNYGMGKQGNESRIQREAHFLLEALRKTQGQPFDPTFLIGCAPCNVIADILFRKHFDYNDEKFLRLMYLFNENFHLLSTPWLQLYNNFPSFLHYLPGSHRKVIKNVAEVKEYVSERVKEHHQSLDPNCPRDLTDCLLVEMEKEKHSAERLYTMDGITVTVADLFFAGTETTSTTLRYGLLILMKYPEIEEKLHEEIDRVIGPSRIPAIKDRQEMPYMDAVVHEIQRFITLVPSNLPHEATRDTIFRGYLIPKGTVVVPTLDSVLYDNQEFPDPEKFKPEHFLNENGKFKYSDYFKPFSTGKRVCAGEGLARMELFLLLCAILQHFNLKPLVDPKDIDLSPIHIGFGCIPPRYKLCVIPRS

Take `O=NCc1ccc(-c2cccnc2)o1` [US8609708, 24]: the IC50 in data set [1], in data set [2] and in data set [3] was above 400 µM each time.
As to `NCc1ccc(-c2cccnc2)s1` [US8609708, 31], the concentration for half-maximal inhibition (IC50) was determined as 77.5 µM in data set [1] and 197 µM in data set [2].

The term IC50 denotes the concentration that inhibits the measured activity by half. Low readings indicate greater potency, high ones weaker potency.
